# The RNAGym collection of RNA variant scans (doi:10.1038/s41586-018-0170-7)
# B1: tRNA (parent)
# chain: GUUCCGUUGGCGUAAUGGUAACGCGUCUCCCUCCUAAGGAGAAGACUGCGGGUUCGAGUCCCGUACGGAACG
# Variants of: B1
# Assay: yeast fitness, log relative to wild type (ln ratio); higher = fitter; tRNA-Arg(CCU), competitive growth, 37 C, 1 M NaCl
# Method in brief: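 Fitness is the natural log of each genotype's generations divided by the wild type's. Generations were derived as OD-scaled log2 output/input frequency from 125 bp paired-end Illumina counts, weighting replicates by inverse variance. Pools of the tRNA-Arg(CCU) variant library, on a HIS3 centromeric plasmid in BY4742 lacking the chromosomal gene, grew ~6.5 generations (~26.5 h) in SC-HIS 1M NaCl at 37 °C after 4 generations in SC-HIS at 30 °C.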
row,Variant,yeast fitness (ln)
1,AUUCCGUUGGCGUAAUGGUAACGCGUCUCCCUCCUAAGGAGACGAUUGCGGGUUCGAGUCCCGUACGGAUUG,-0.116
2,AUUCCGUUGGCGUAAUGGUAACGCGUCUCCCUCCUAAGGAGACGACUGCGGGUUCGAGUCCCGUACGGGGUG,-0.353
3,AUUCCGUUGGCGUAAUGGUAACGCGUCUCCCUCCUAAGGAGAAGACUGCGGGUUCGAGUCCCGUACGGAACG,-0.0233
4,AUUCCGUUGGCGUAAUGGUAACGCGUCUCCCUCCUAAGGAGACGACUGCGGGUUCGAGUCCCGUACGGGACG,-0.145
5,AUUCCGUUGGCGUAAUGGUAACGCGUCUCCCUCCUAAGGAGACGAUUGCGGGUUCGAGUCCCGUACGGAUCG,-0.0611
6,AUUCCGUUGGCGUAAUGGUAACGCGUCUCCCUCCUAAGGAGACGAUUGCGGGUUCGAGUCCCGUACGGAGCG,-0.166
7,AUUCCGUUGGCGUAAUGGUAACGCGUCUCCCUCCUAAGGAGACGAUUGCGGGUUCGAGUCCCGUAUGGGUUG,-0.469
8,AUUCCGUUGGCGUAAUGGUAACGCGUCUCCCUCCUAAGGAGACGACUGCGGGUUCGAGUCCCGUACGGGAUG,-0.0687
9,AUUCCGUUGGCGUAAUGGUAACGCGUCUCCCUCCUAAGGAGACGAUUGCGGGUUCGAGUCCCGUACGGGACG,-0.261
10,AUUCCGUUGGCGUAAUGGUAACGCGUCUCCCUCCUAAGGAGACGAUUGCGGGUUCGAGUCCCGUAAGGAUUG,-0.189
11,AUUCCGUUGGCGUAAUGGUAACGCGUCUCCCUCCUAAGGAGACGACUGCGGGUUCGAGUCCCGUACGGGUUG,-0.366
12,AUUCCGUUGGCGUAAUGGUAACGCGUCUCCCUCCUAAGGAGACGAUUGCGGGUUCGAGUCCCGUAAGGAAUG,-0.139
13,AUUCCGUUGGCGUAAUGGUAACGCGUCUCCCUCCUAAGGAGACGACUGCGGGUUCGAGUCCCGUACGGGUCG,-0.257
14,AUUCCGUUGGCGUAAUGGUAACGCGUCUCCCUCCUAAGGAGACGACUGCGGGUUCGAGUCCCGUACGGGGCG,-0.11
15,AUUCCGUUGGCGUAAUGGUAACGCGUCUCCCUCCUAAGGAGACGAUUGCGGGUUCGAGUCCCGUAUGGGGUG,-0.263
16,AUUCCGUUGGCGUAAUGGUAACGCGUCUCCCUCCUAAGGAGACGAUUGCGGGUUCGAGUCCCGUACGGAACG,-0.059
17,AUUCCGUUGGCGUAAUGGUAACGCGUCUCCCUCCUAAGGAGACGACUGCGGGUUCGAGUCCCGUACGGAACG,-0.119
18,AUUCCGUUGGCGUAAUGGUAACGCGUCUCCCUCCUAAGGAGACGAUUGCGGGUUCGAGUCCCGUACGGGGUG,-0.13
19,AUUCCGUUGGCGUAAUGGUAACGCGUCUCCCUCCUAAGGAGACGAUUGCGGGUUCGAGUCCCGUAAGGGAUG,-0.216

row,Variant,yeast fitness (ln)
1,AUUCCGUUGGCGUAAUGGUAACGCGUCUCCCUCCUAAGGAGACGAUUGCGGGUUCGAGUCCCGUACGGGUUG,-0.33
2,AUUCCGUUGGCGUAAUGGUAACGCGUCUCCCUCCUAAGGAGACGAUUGCGGGUUCGAGUCCCGUAUGGAACG,-0.151
3,AUUCCGUUGGCGUAAUGGUAACGCGUCUCCCUCCUAAGGAGACGAUUGCGGGUUCGAGUCCCGUAAGGGGUG,-0.191
4,AUUCCGUUGGCGUAAUGGUAACGCGUCUCCCUCCUAAGGAGACGACUGCGGGUUCGAGUCCCGUACGGAGUG,-0.095
5,AUUCCGUUGGCGUAAUGGUAACGCGUCUCCCUCCUAAGGAGACGACUGCGGGUUCGAGUCCCGUACGGAGCG,-0.159
6,AUUCCGUUGGCGUAAUGGUAACGCGUCUCCCUCCUAAGGAGACGACUGCGGGUUCGAGUCCCGUACGGAUCG,-0.13
7,AUUCCGUUGGCGUAAUGGUAACGCGUCUCCCUCCUAAGGAGACGAUUGCGGGUUCGAGUCCCGUAUGGGUCG,-0.259
8,AUUCCGUUGGCGUAAUGGUAACGCGUCUCCCUCCUAAGGAGACGAUUGCGGGUUCGAGUCCCGUAUGGGGCG,-0.222
9,AUUCCGUUGGCGUAAUGGUAACGCGUCUCCCUCCUAAGGAGACGAUUGCGGGUUCGAGUCCCGUAAGGGUUG,-0.36
10,AUUCCGUUGGCGUAAUGGUAACGCGUCUCCCUCCUAAGGAGACGAUUGCGGGUUCGAGUCCCGUAAGGAUCG,-0.082
11,AUUCCGUUGGCGUAAUGGUAACGCGUCUCCCUCCUAAGGAGACGAUUGCGGGUUCGAGUCCCGUAAGGAGCG,-0.113
12,AUUCCGUUGGCGUAAUGGUAACGCGUCUCCCUCCUAAGGAGACGAUUGCGGGUUCGAGUCCCGUACGGGAUG,-0.0151
13,AUUCCGUUGGCGUAAUGGUAACGCGUCUCCCUCCUAAGGAGACGAUUGCGGGUUCGAGUCCCGUAAGGAGUG,-0.191
14,AUUCCGUUGGCGUAAUGGUAACGCGUCUCCCUCCUAAGGAGACGACUGCGGGUUCGAGUCCCGUACGGAUUG,-0.32
15,AUUCCGUUGGCGUAAUGGUAACGCGUCUCCCUCCUAAGGAGACGAUUGCGGGUUCGAGUCCCGUAAGGGGCG,-0.169
16,AUUCCGUUGGCGUAAUGGUAACGCGUCUCCCUCCUAAGGAGACGAUUGCGGGUUCGAGUCCCGUAAGGGUCG,-0.113
17,AUUCCGUUGGCGUAAUGGUAACGCGUCUCCCUCCUAAGGAGACGAUUGCGGGUUCGAGUCCCGUACGGGGCG,-0.104
18,AUUCCGUUGGCGUAAUGGUAACGCGUCUCCCUCCUAAGGAGACGAUUGCGGGUUCGAGUCCCGUACGGGUCG,-0.0688
19,AUUCCGUUGGCGUAAUGGUAACGCGUCUCCCUCCUAAGGAGACGAUUGCGGGUUCGAGUCCCGUACGGAGUG,-0.032
